Broadly, the IC50 is the midpoint of a concentration-inhibition curve.

Activity, IC50 and Kb data for 1 molecule are collected here from ChEMBL document CHEMBL4257556, “Novel 1,3,4-thiadiazole-chalcone hybrids containing catechol moiety: synthesis, antioxidant activity, cytotoxicity and DNA interaction studies” (Medchemcomm, 2018).

Calls of active or inactive are those of the source. The rule behind the calls is not given here.

The subject of assay [1] is Calf thymus DNA. As to the kind of experiment: Binding affinity to calf thymus DNA assessed as hyperchromism at 20 uM after 90 mins by UV/visible spectrophotometric analysis. Type of assay: nucleic-acid assay. To be noted: Bos taurus. In outline:
(§1)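 CT-DNA stock in 10 mM Tris-HCl pH 7.9 (A260/A280 1.89–2.01; concentration from ε260 6600 M–1 cm–1). Compound (10, 20 or 40 μM) plus CT-DNA (95 μM) in 40 mM bicarbonate pH 8.4, 37 °C 90 min; spectra 200–800 nm. Hyper/hypochromism at 259 nm from bound versus summed free compound and DNA extinction; triplicate.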

Assay [2] has as its system A549. In words: Cytotoxicity against human A549 cells assessed as decrease in cell survival after 72 hrs by MTT assay. In kind it is functional, cell-based. The settings on record: A549, 72 h. In outline: (§2)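 HeLa (2000/well), A549 and MRC-5 (5000/well) seeded 20 h before treatment; HL-60 (7000/well) 2 h before. Five concentrations (6.25–100 μM or 3.125–50 μM) from 5 mM DMSO stocks, final DMSO ≤1%, 72 h; survival by MTT. Cisplatin positive control; three independent experiments in triplicate.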
(Formazan colour is commonly taken as a measure of viable cells.)

Assay [3] relates to HeLa. As to the kind of experiment: Cell cycle arrest in human HeLa cells assessed as accumulation at sub-G1 phase at IC50 and 2 times IC50 after 24 hrs by propidium iodide staining-based flow cytometric method. In kind it is functional. In outline: (§3)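 HeLa cells treated 24 h at IC50 or 2×IC50 (from 72 h assay), fixed in 70% ethanol, stored at –20 °C ≥1 week, RNase A 30 min 37 °C, propidium iodide stained; flow cytometry, 10 000 gated events. Mean ± SD of three independent experiments; one-way ANOVA with Dunnett's post-test, p < 0.05.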
Background: A flow cytometer gives signals particle by particle.

Assay [4] deals with DNA. As to the kind of experiment: Reversal of Fe2+-induced Escherichia coli pUC19 DNA cleavage at 1:1 compound to Fe2+ mole ratio after 90 mins by agarose gel electrophoresis method. In kind it is functional. In outline:
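Compound (4 μL of 2 mM) preincubated with FeSO4 (1 or 2 μL of 8 mM; compound:Fe 1:1 or 1:2) in bicarbonate buffer 60 min at 37 °C, then pUC19 added for another 90 min; products resolved on 1% agarose gel, ethidium bromide stained.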

In assay [5] the test system is HeLa. In words: Prooxidant activity in human HeLa cells assessed as increase in H2O2-induced reactive oxygen species at 10 uM preincubated for 24 hrs followed by H2O2 addition and measured after 30 mins by dichlorofluorescein dye-based flow cytometric method. Type of assay: functional, cell-based. In outline: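 HeLa cells pretreated 24 h with 10 μM compound, washed, loaded with 30 μM DCFH-DA in PBS 45 min at 37 °C. One portion read directly (endogenous ROS); other portion exposed to 10 mM H2O2 30 min at 37 °C. DCF green fluorescence by flow cytometry, 20 000 events per sample; mean ± SD of two independent experiments.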

For assay [6], the system named is MRC5. As to the kind of experiment: Induction of DNA damage in human MRC5 cells assessed as formation of DNA breaks after 24 hrs by comet assay. In kind it is functional, cell-based. In outline: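 MRC-5 cells exposed 24 h to 3.125–25 μM compound; DNA damage scored as % tail DNA (tail intensity) by comet assay. PBS negative control; H2O2 50 μM 5 min in-gel positive control. Triplicate, repeated twice; mean ± SD.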

In assay [7] the test system is HeLa. As to the kind of experiment: Downregulation of miR-133b expression in human HeLa cells at 10 uM after 24 hrs by RT-qPCR method. In kind it is functional, cell-based. (In general: Real-time PCR tracks product formation cycle by cycle.)
In assay [8] the test system is HeLa. In words: Cytotoxicity against human HeLa cells assessed as decrease in cell survival after 72 hrs by MTT assay. In kind it is functional, cell-based. Summed up:
as §2

The test system of assay [9] is Calf thymus DNA. In words: Binding affinity to calf thymus DNA after 90 mins by spectroscopic titration method. To be noted: Bos taurus. In kind it is nucleic-acid assay. Summed up:
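Compound fixed at 40 μM titrated with CT-DNA (2.2–13 × 10–5 M) in 40 mM bicarbonate pH 8.4 after 90 min at 37 °C; absorbance at 259 nm per DNA level. Kb from slope/intercept ratio of [DNA]/(εa–εf) versus [DNA] plot; triplicate assays.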

In assay [10] the test system is HeLa. In words: Cell cycle arrest in human HeLa cells assessed as decrease in cell levels at G1 phase at IC50 after 24 hrs by propidium iodide staining-based flow cytometric method. Type of assay: functional. Summed up: as §3
Assay [11] concerns Calf thymus DNA. As to the kind of experiment: Binding affinity to calf thymus DNA assessed as hyperchromism at 40 uM after 90 mins by UV/visible spectrophotometric analysis. In kind it is nucleic-acid assay. To be noted: Bos taurus. In outline: as §1

`Cc1cccc(C(=O)/C=C/c2ccc(C(=O)Nc3nnc(-c4ccc(O)c(O)c4)s3)cc2)c1`: the Activity in [1] was -7.36%; in assay [6] it was “Dose-dependent effect”; in assay [11] it was -4.9%. Moreover, the IC50 in assay [2] was found to be 27.9 µM; in assay [8] it was 9.63 µM. Moreover, the result in assay [3], in [4], in assay [7] and in assay [10] was Active. Further, the outcome in assay [5] was inactive. The same molecule returned a Kb in assay [9] of 0.74 ×10³ /M.
